{"source": "ChEMBL document CHEMBL5360543", "about": "“Designed multiple ligands for the treatment of type 2 diabetes mellitus and its complications: Discovery of (5-arylidene-4-oxo-2-thioxothiazolidin-3-yl)alkanoic acids active as novel dual-targeted PTP1B/AKR1B1 inhibitors” (Eur J Med Chem, 2023)", "note": "Activity calls are given as the source filed them. The rule behind the calls is not given here."}
{"target": "T1, Aldo-keto reductase family 1 member B1 (Homo sapiens, UniProt P15121)", "experiment": "Inhibition of human recombinant AKR1B1 expressed in Escherichia coli BL21(DE3)pLysS using L-idose as substrate by NADPH oxidation based absorbance analysis", "settings": "not given", "units": {"IC50": "nM"}}
{"smiles": "O=C(O)CN1C(=O)/C(=C/c2cccc(OCCCOc3ccccc3)c2)SC1=S", "IC50": 80}
{"smiles": "O=C(O)CN1C(=O)/C(=C/c2ccc(OCCCCc3ccccc3)cc2)SC1=S", "IC50": 330}
{"smiles": "O=C(O)CCN1C(=O)/C(=C/c2cccc(OCCCc3ccccc3)c2)SC1=S", "IC50": 1200}
{"target": "T2, Tyrosine-protein phosphatase non-receptor type 1 (Homo sapiens, UniProt P18031)", "T2 sequence (P18031 whole entry)": "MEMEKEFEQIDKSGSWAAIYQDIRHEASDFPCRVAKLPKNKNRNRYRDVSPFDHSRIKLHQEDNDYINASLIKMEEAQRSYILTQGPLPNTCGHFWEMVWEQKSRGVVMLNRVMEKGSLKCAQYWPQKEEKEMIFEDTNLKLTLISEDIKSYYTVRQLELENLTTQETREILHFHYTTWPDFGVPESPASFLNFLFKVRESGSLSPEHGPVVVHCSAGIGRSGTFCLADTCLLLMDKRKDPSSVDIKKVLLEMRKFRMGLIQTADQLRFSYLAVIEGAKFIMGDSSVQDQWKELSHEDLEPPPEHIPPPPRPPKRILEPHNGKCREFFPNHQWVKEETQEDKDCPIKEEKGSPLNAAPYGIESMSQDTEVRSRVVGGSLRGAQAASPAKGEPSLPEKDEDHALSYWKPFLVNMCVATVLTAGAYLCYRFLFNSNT", "experiment": "Inhibition of N-terminal polyHis-tagged human PTP1B1 (1 to 303 residues) expressed in Escherichia coli BL21(DE3)pLysS using pNPP as substrate by spectrophotometric analysis", "settings": "not given", "method_in_brief": "(§1)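 His-tagged human PTP1B (1–303) from E. coli BL21(DE3)pLysS, assayed in 0.075 M β,β-dimethylglutarate pH 7.0 with 1 mM EDTA, 0.1 mM DTT and pNPP. Reaction stopped with 0.1 M KOH; p-nitrophenol read at 400 nm. IC50 from 15–16 inhibitor concentrations in triplicate, normalized to control, fitted by nonlinear regression. Single-point residual activity at 5 µM.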", "units": {"IC50": "nM"}}
{"smiles": "O=C(O)CN1C(=O)/C(=C/c2ccc(OCCCCc3ccccc3)cc2)SC1=S", "IC50": 4000}
{"target": "T3, Tyrosine-protein phosphatase non-receptor type 1 (Homo sapiens) (UniProt P18031)", "T3 sequence (whole entry)": "T2 sequence (P18031 whole entry)", "experiment": "Inhibition of N-terminal polyHis-tagged human PTP1B1 (1 to 303 residues) expressed in Escherichia coli BL21(DE3)pLysS assessed as enzyme residual activity using pNPP as substrate at 5 uM by spectrophotometric analysis", "settings": "not given", "method_in_brief": "as §1", "units": {"Activity": "%"}}
{"smiles": "O=C(O)CN1C(=O)/C(=C/c2cccc(OCCCOc3ccccc3)c2)SC1=S", "Activity": 100}
{"smiles": "O=C(O)CCN1C(=O)/C(=C/c2cccc(OCCCc3ccccc3)c2)SC1=S", "Activity": 67.6}
{"target": "T4, Tyrosine-protein phosphatase non-receptor type 2 (Homo sapiens, UniProt P17706)", "T4 sequence (P17706 whole entry)": "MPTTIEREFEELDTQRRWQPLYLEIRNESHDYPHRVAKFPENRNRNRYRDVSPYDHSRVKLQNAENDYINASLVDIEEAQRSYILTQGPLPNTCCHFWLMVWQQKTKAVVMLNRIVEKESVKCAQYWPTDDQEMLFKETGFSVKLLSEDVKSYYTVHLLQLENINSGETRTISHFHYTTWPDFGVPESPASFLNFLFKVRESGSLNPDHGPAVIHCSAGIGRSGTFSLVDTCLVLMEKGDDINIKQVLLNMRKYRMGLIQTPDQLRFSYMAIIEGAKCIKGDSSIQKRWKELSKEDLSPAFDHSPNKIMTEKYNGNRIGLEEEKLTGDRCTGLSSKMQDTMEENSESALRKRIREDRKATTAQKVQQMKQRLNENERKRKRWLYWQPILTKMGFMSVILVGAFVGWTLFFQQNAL", "experiment": "Inhibition of N-terminal polyHis-tagged human recombinant TC-PTPb (1 to 415 residues) expressed in Escherichia coli BL21(DE3)pLysS", "settings": "not given", "units": {"IC50": "nM"}}
{"smiles": "O=C(O)CN1C(=O)/C(=C/c2ccc(OCCCCc3ccccc3)cc2)SC1=S", "IC50": 193000}
{"species_on_record": "Homo sapiens", "experiment": "Selectivity index, ratio of IC50 for inhibition of N-terminal polyHis-tagged human recombinant TC-PTPb (1 to 415 residues) expressed in Escherichia coli BL21(DE3)pLysS to IC50 for inhibition of N-terminal polyHis-tagged human PTP1B1 (1 to 303 residues) expressed in Escherichia coli BL21(DE3)pLysS", "settings": "not given"}
{"smiles": "O=C(O)CN1C(=O)/C(=C/c2ccc(OCCCCc3ccccc3)cc2)SC1=S", "Ratio IC50": 48}
{"target": "T3, Tyrosine-protein phosphatase non-receptor type 1 (Homo sapiens)", "experiment": "Reversible inhibition of N-terminal polyHis-tagged human PTP1B1 (1 to 303 residues) expressed in Escherichia coli BL21(DE3)pLysS using pNPP as substrate pretreated with enzyme for 60 mins followed by 400-fold dilution with buffer containing substrate and measured after 15 mins by spectrophotometric analysis", "settings": "time 75.0 min", "method_in_brief": "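PTP1B incubated 60 min at 37 °C with saturating inhibitor, then diluted 400-fold into assay buffer containing 2.5 mM pNPP. Stopped after 15 min with 0.2 M KOH; absorbance read at 400 nm. Normalized to enzyme diluted with DMSO; mean ± SEM (n = 3).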"}
{"smiles": "O=C(O)CN1C(=O)/C(=C/c2ccc(OCCCCc3ccccc3)cc2)SC1=S", "inhibition": "Active"}
{"target": "T1, Aldo-keto reductase family 1 member B1", "experiment": "Reversible inhibition of human recombinant AKR1B1 expressed in Escherichia coli BL21(DE3)pLysS assessed as recovery of enzyme activity using L-idose as substrate measured after extensive dialysis by NADPH oxidation based absorbance analysis", "parameters": "scale not given: the % may be the effect or the level left", "settings": "not given", "units": {"Activity": "%"}}
{"smiles": "O=C(O)CN1C(=O)/C(=C/c2ccc(OCCCCc3ccccc3)cc2)SC1=S", "Activity": "> 90"}
{"target": "T2, Tyrosine-protein phosphatase non-receptor type 1", "experiment": "Non-competitive inhibition of N-terminal polyHis-tagged human PTP1B1 (1 to 303 residues) expressed in Escherichia coli BL21(DE3)pLysS assessed as apparent dissociation constant for EI complex using pNPP as substrate by Lineweaver-Burk plot analysis", "settings": "not given", "method_in_brief": "(§2)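 PTP1B initial pNPP hydrolysis rates measured at seven pNPP concentrations (0.5–25 mM) and at least three inhibitor concentrations, in triplicate. Data fitted to Michaelis–Menten; KM and Vmax dependence on inhibitor analysed by Lineweaver–Burk plots.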", "units": {"Ki": "nM"}}
{"smiles": "O=C(O)CN1C(=O)/C(=C/c2ccc(OCCCCc3ccccc3)cc2)SC1=S", "Ki": 12100}
{"target": "T2, Tyrosine-protein phosphatase non-receptor type 1", "experiment": "Non-competitive inhibition of N-terminal polyHis-tagged human PTP1B1 (1 to 303 residues) expressed in Escherichia coli BL21(DE3)pLysS assessed as apparent dissociation constant for ESI complex using pNPP as substrate by Lineweaver-Burk plot analysis", "settings": "not given", "method_in_brief": "as §2", "units": {"Ki": "nM"}}
{"smiles": "O=C(O)CN1C(=O)/C(=C/c2ccc(OCCCCc3ccccc3)cc2)SC1=S", "Ki": 17500}
{"target": "T1, Aldo-keto reductase family 1 member B1", "experiment": "Mixed non-competitive inhibition of human recombinant AKR1B1 expressed in Escherichia coli BL21(DE3)pLysS assessed as apparent dissociation constant for EI complex using L-idose as substrate by secondary plot analysis", "settings": "not given", "method_in_brief": "(§3)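 AKR1B1 rates measured at varied L-idose concentrations with and without several inhibitor concentrations, then Lineweaver–Burk analysis. […] Tight binders fitted with the Morrison equation, KM for L-idose taken as 3.8 mM. At least three independent experiments.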", "units": {"Ki": "nM"}}
{"smiles": "O=C(O)CN1C(=O)/C(=C/c2ccc(OCCCCc3ccccc3)cc2)SC1=S", "Ki": 1300}
{"target": "T1, Aldo-keto reductase family 1 member B1", "experiment": "Mixed non-competitive inhibition of human recombinant AKR1B1 expressed in Escherichia coli BL21(DE3)pLysS assessed as apparent dissociation constant for ESI complex using L-idose as substrate by secondary plot analysis", "settings": "not given", "method_in_brief": "as §3", "units": {"Ki": "nM"}}
{"smiles": "O=C(O)CN1C(=O)/C(=C/c2ccc(OCCCCc3ccccc3)cc2)SC1=S", "Ki": 410}
{"target": "T1, Aldo-keto reductase family 1 member B1", "experiment": "Ratio of Ki for human recombinant AKR1B1 expressed in Escherichia coli BL21(DE3)pLysS assessed as apparent dissociation constant for EI complex to Ki for human recombinant AKR1B1 expressed in Escherichia coli BL21(DE3)pLysS assessed as apparent dissociation constant for ESI complex", "settings": "not given", "method_in_brief": "as §3"}
{"smiles": "O=C(O)CN1C(=O)/C(=C/c2ccc(OCCCCc3ccccc3)cc2)SC1=S", "Ratio Ki": 2}
{"test_system": "C2C12", "experiment": "Cytotoxicity against mouse C2C12 cells assessed as reduction in cell viability at 20 uM incubated for 24 hrs by MTT assay", "assay_type": "toxicity, cell-based", "settings": "c2c12, 24 h", "method_in_brief": "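C2C12 myoblasts were differentiated for 96 h in DMEM with 2% horse serum, then held 24 h in complete medium with 20 µM compound, DMSO vehicle as control. MTT 0.5 mg/mL was added, cells lysed in DMSO, absorbance read, and values normalized to vehicle. Quadruplicate, mean ± SD (n = 4).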"}
{"smiles": "O=C(O)CN1C(=O)/C(=C/c2ccc(OCCCCc3ccccc3)cc2)SC1=S", "Activity": "Non-Toxic"}
{"target": "T5, Tyrosine-protein phosphatase non-receptor type 1 (Mus musculus) (UniProt P35821)", "T5 sequence (whole entry)": "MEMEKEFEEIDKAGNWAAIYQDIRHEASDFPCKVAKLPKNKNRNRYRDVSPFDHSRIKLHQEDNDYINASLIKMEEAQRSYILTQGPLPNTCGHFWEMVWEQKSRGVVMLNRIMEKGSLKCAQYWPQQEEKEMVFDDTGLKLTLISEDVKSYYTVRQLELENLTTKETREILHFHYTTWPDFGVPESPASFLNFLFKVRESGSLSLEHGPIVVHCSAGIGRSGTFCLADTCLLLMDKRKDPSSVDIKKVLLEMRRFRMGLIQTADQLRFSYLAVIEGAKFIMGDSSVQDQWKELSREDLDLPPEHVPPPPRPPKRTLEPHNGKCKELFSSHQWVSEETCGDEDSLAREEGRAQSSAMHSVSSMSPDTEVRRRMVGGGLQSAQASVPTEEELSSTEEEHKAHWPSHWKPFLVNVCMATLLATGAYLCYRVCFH", "experiment": "Inhibition of PTP1B in mouse C2C12 cells assessed as increase in Akt phosphorylation by measuring increase in ratio of pAkt to Akt at 20 uM treated for 15 mins by western blot analysis", "assay_type": "cell-based", "settings": "not given", "method_in_brief": "(§4)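 C2C12 cells starved 24 h, then given 10 nM insulin, 20 µM compound, or both, for 15 min. Washed in cold PBS, lysed in 1X Laemmli buffer, run on SDS-PAGE, blotted to PVDF. Probed with antibodies to phospho-Akt and total Akt, with actin as loading control. Bands quantified; triplicate, mean ± SD (n = 3).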"}
{"smiles": "O=C(O)CN1C(=O)/C(=C/c2ccc(OCCCCc3ccccc3)cc2)SC1=S", "inhibition": "inactive"}
{"target": "T5, Tyrosine-protein phosphatase non-receptor type 1 (Mus musculus)", "experiment": "Inhibition of PTP1B in mouse C2C12 cells assessed as potentiation of insulin-induced Akt phosphorylation by measuring increase in ratio of pAkt to Akt at 20 uM treated for 15 mins in presence of insulin by western blot analysis", "assay_type": "cell-based", "settings": "not given", "method_in_brief": "as §4"}
{"smiles": "O=C(O)CN1C(=O)/C(=C/c2ccc(OCCCCc3ccccc3)cc2)SC1=S", "inhibition": "inactive"}
